Holding throughout (assay type): functional, cell-based
The subject of one assay is HeLa. The assay can be described thus: Cytotoxicity against human HeLa cells after 44 hrs by MTT assay. The gist of the method: (§1)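 Exponential-phase cells seeded at 5 × 10⁴ per well and preincubated 24 h at 37 °C, 5% CO₂. Test agent added in triplicate at final 10, 50 and 100 μg/mL, incubated 44 h at 37 °C. MTT then added for 4 h at 37 °C, absorbance read at 490 nm. IC50 derived from percentage inhibition by linear regression.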
(Tetrazolium dyes change colour on reduction, which living cells bring about.)

Assay [1] is described as follows: Cytotoxicity against rat HSC-T6 cells after 44 hrs by MTT assay. The gist of the method:
as §1

The subject of the next assay is B16. The assay can be described thus: Cytotoxicity against mouse B16 cells after 44 hrs by MTT assay. A digest of the protocol:
as §1

Setting [2] is: Homo sapiens, HeLa, 44 h, read-out: IC50.
Where [3] appears, read: Rattus norvegicus, HSC-T6, 44 h, read-out: IC50.
Setting [4] is: Mus musculus, B16, 44 h, read-out: IC50.

In brackets after ≈: the same amount, converted by molar mass.

As usually defined, the IC50 is the concentration needed to halve the response being measured. As to `CC(=O)OC[C@@]1(C(=O)O)CCC[C@@]2(C)[C@@H]3CC[C@H]4C[C@@]3(CC[C@H]12)C[C@H]4COC(=O)C(C)C`, the IC50 came to 24.6 µg/mL (≈ 54.8 µM) in the assay with HeLa (setting [2]), 24.6 µg/mL (≈ 54.8 µM) in assay [1] (setting [3]) and 22.8 µg/mL (≈ 50.8 µM) in the assay on B16 (setting [4]).

For the compound `CC1(C)OC[C@@H]([C@]2(C)C=C3CC[C@@H]4C(C)(C)[C@H](O)CC[C@@]4(C)C3CC2)O1` (stereo partly drawn), the values for the half-maximal inhibitory concentration (IC50) (with HeLa (setting [2]); in assay [1] (setting [3]); in the assay with B16 (setting [4])) were 11.7 µg/mL (≈ 32.3 µM), 12.6 µg/mL (≈ 34.8 µM) and 7.8 µg/mL (≈ 21.5 µM), respectively.

For the compound `C[C@@]12CCC[C@@](C)(C(=O)O)[C@H]1CC[C@@]13C[C@H](CC[C@H]12)[C@@](O)(CO)C3`, the IC50 (in the assay on HeLa (setting [2]); in assay [1] (setting [3]); in the assay on B16 (setting [4])) was > 100 µg/mL throughout.

Regarding `CC1(C)[C@H](O)CC[C@@]2(C)[C@@H]3CC[C@](C)([C@@H](O)CO)C=C3CC[C@H]12` [DARUTIGENOL], the results for the half-inhibitory concentration (IC50) (in the assay with HeLa (setting [2]); in assay [1] (hsc-t6); in the assay with B16 (b16)) were > 100 µg/mL, “Not Active” and “Not Active”, respectively.

With `C[C@@]1(CO)C[C@@H](O)C[C@@]2(C)[C@@H]3CC[C@](C)([C@@H](O)CO)C=C3CC[C@H]12` [KIRENOL], the IC50 entry in the assay on HeLa (hela) was “Not Active”; in assay [1] (setting [3]), > 100 µg/mL; with B16 (setting [4]) it was > 100 µg/mL.

Turning to `CC(=O)O[C@H]1C(=O)[C@@]2(C)[C@H]([C@H](OC(=O)c3ccccc3)[C@]3(O)C[C@H](OC(=O)[C@H](O)[C@@H](NC(=O)c4ccccc4)c4ccccc4)C(C)=C1C3(C)C)[C@]1(OC(C)=O)CO[C@@H]1C[C@@H]2O` [PACLITAXEL], the figures for the IC50 (in the assay with HeLa (setting [2]); in assay [1] (setting [3]); with B16 (setting [4])) were 0.61 µg/mL (≈ 0.714 µM), 0.75 µg/mL (≈ 0.878 µM) and 0.63 µg/mL (≈ 0.738 µM), respectively.
